ChEMBL document CHEMBL3616456, “Potential of aryl-urea-benzofuranylthiazoles hybrids as multitasking agents in Alzheimer's disease” (Eur J Med Chem, 2015)

Columns and labels:
Acetylcholinesterase = Acetylcholinesterase (Electrophorus electricus, UniProt O42275); assay: Inhibition of electric eel acetylcholinesterase using acetylthiocholine iodide as substrate preincubated for 15 mins followed by substrate addition by Ellman's method
Cholinesterase = Cholinesterase (Equus caballus, UniProt P81908); assay: Inhibition of horse serum butyrylcholinesterase using butyrylthiocholine iodide as substrate preincubated for 15 mins followed by substrate addition by Ellman's method
Procedure, shortened: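 Enzyme in 100 mM phosphate buffer pH 8.0 with sample (n-propanol as solvent and control) preincubated 15 min at 25°C. Reaction started with butyrylthiocholine iodide (0.79 mM solution) plus DTNB. Thiolate-DTNB yellow product followed at 412 nm. IC50 taken from inhibition (%) curves at five concentrations: 12.5, 25, 50, 100 and 200 µM.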

[1] = Antioxidant activity assessed as ABTS cation radical scavenging activity measured after 6 mins
[2] = Antioxidant activity assessed as cupric reducing antioxidant capacity measured after 1 hr; format: physicochemical
[3] = Selectivity index, ratio of IC50 for horse serum butyrylcholinesterase to IC50 for electric eel acetylcholinesterase
[4] = molecular target: Cholinesterase (Equus caballus) (UniProt P81908); assay: Potency index, ratio of galanthamine IC50 to compound IC50 for horse serum butyrylcholinesterase
[5] = molecular target: Cholinesterase (Equus caballus) (UniProt P81908); assay: Potency index, ratio of donepezil IC50 to compound IC50 for horse serum butyrylcholinesterase

Sequence of Acetylcholinesterase (O42275 whole entry): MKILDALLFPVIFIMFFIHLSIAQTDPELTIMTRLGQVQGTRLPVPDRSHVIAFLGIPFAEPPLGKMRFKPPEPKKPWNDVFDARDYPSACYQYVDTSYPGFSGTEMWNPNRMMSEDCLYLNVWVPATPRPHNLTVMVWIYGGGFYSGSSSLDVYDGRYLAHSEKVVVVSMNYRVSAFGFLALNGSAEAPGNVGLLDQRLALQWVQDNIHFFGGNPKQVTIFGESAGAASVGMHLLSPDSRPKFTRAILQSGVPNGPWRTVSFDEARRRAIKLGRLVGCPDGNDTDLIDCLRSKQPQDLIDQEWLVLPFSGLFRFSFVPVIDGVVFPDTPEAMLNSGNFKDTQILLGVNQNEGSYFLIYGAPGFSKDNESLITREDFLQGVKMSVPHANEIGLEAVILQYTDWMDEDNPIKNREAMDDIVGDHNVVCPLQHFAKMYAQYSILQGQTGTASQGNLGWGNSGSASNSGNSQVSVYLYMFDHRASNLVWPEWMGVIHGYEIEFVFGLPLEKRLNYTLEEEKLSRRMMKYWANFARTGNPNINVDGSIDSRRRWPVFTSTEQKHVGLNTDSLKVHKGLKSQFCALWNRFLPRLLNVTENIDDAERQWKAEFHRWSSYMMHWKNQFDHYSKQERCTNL
Sequence of Cholinesterase (P81908 whole entry): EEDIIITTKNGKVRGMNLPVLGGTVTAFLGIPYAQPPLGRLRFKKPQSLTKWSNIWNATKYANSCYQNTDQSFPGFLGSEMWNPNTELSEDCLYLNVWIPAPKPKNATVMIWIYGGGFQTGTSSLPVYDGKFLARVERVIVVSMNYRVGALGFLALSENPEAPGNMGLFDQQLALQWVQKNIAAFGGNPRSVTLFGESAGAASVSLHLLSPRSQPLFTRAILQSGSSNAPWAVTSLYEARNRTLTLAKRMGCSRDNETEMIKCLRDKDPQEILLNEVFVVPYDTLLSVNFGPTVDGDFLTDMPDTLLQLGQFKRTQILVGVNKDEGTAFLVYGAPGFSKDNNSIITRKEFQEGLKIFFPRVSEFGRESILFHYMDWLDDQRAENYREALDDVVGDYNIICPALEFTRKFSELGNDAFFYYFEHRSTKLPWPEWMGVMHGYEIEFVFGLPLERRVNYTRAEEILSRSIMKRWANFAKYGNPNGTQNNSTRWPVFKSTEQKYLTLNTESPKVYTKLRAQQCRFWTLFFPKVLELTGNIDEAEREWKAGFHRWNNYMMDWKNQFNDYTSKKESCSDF
Sequence of Cholinesterase (Equus caballus) (P81908 whole entry): as above

Row | SMILES | IC50 (Acetylcholinesterase) [µM] | IC50 (Cholinesterase) [µM] | IC50 ([1]; ABTS cation radical) [µM] | A0.5 [2] [µM] | Ratio IC50 [3] | IC50 [1] [µM] | Ratio IC50 [4] | Ratio IC50 [5]
1 | O=C(Nc1ccccc1)Nc1nc(-c2cc3cc(Br)ccc3o2)cs1 | 23.3 | 35 | > 200 | > 200 | 1.5 | – | – | –
2 | O=c1c(O)c(-c2ccc(O)c(O)c2)oc2cc(O)cc(O)c12 [QUERCETIN] | – | – | 1.18 | 1.45 | – | – | – | –
3 | O=C(Nc1ccc(Br)cc1)Nc1nc(-c2cc3cc([N+](=O)[O-])ccc3o2)cs1 | 28.2 | 34.5 | 194 | > 200 | 1.22 | – | – | –
4 | Cc1ccc(NC(=O)Nc2nc(-c3cc4cc(Br)ccc4o3)cs2)cc1 | 32.5 | 5.65 | > 200 | > 200 | 0.17 | – | – | –
5 | O=C(Nc1ccc([N+](=O)[O-])cc1)Nc1nc(-c2cc3cc(Br)ccc3o2)cs1 | 4.78 | 3.12 | > 200 | 120.74 | 0.65 | – | – | –
6 | COc1ccc(NC(=O)Nc2nc(-c3cc4cc(Br)ccc4o3)cs2)cc1 | 32.8 | 31 | > 200 | > 200 | 0.95 | – | – | –
7 | O=C(Nc1ccc(Cl)cc1)Nc1nc(-c2cc3cc(Br)ccc3o2)cs1 | 22.2 | 36.9 | > 200 | > 200 | 1.66 | – | – | –
8 | O=C(Nc1ccc(F)cc1)Nc1nc(-c2cc3cc(Br)ccc3o2)cs1 | 35.6 | 64.3 | > 200 | 146.78 | 1.81 | – | – | –
9 | O=C(Nc1ccc(F)cc1)Nc1nc(-c2cc3cc([N+](=O)[O-])ccc3o2)cs1 | 41.1 | 47.6 | 123 | > 200 | 1.16 | – | – | –
10 | O=C(Nc1nc(-c2cc3ccccc3o2)cs1)Nc1ccccc1[N+](=O)[O-] | 41.9 | 79.9 | 20.3 | 100.33 | 1.91 | – | – | –
11 | COc1cccc(NC(=O)Nc2nc(-c3cc4cc(Br)ccc4o3)cs2)c1 | 29.4 | 13.9 | > 200 | > 200 | 0.47 | – | – | –
12 | O=C(Nc1ccc([N+](=O)[O-])cc1)Nc1nc(-c2cc3cc([N+](=O)[O-])ccc3o2)cs1 | 25.2 | 25.6 | 100 | > 200 | 1.02 | – | – | –
13 | O=C(Nc1ccc(Cl)cc1)Nc1nc(-c2cc3cc([N+](=O)[O-])ccc3o2)cs1 | 30.6 | 26.6 | 117 | > 200 | 0.87 | – | – | –
14 | O=C(Nc1ccc(Cl)cc1)Nc1nc(-c2cc3ccccc3o2)cs1 | 42.6 | 38.6 | 11.2 | > 200 | 0.91 | – | – | –
15 | O=C(Nc1ccc(Br)cc1)Nc1nc(-c2cc3ccccc3o2)cs1 | 32.8 | 55.2 | > 200 | > 200 | 1.68 | – | – | –
16 | O=C(Nc1ccc(F)cc1)Nc1nc(-c2cc3ccccc3o2)cs1 | 55 | 7.45 | 1.13 | 110.31 | 0.14 | – | – | –
17 | O=C(Nc1cccc([N+](=O)[O-])c1)Nc1nc(-c2cc3cc(Br)ccc3o2)cs1 | 17.4 | 79 | 159 | > 200 | 4.53 | – | – | –
18 | O=C(Nc1cccc(F)c1)Nc1nc(-c2cc3cc(Br)ccc3o2)cs1 | 29.4 | 40.2 | > 200 | > 200 | 1.37 | – | – | –
19 | O=C(Nc1cccc([N+](=O)[O-])c1)Nc1nc(-c2cc3ccccc3o2)cs1 | 41.2 | 26.8 | – | > 200 | 0.65 | 1.26 | – | –
20 | O=C(Nc1cccc(Cl)c1)Nc1nc(-c2cc3cc(Br)ccc3o2)cs1 | 7.93 | 26.3 | > 200 | > 200 | 3.32 | – | – | –

Row | SMILES | IC50 (Acetylcholinesterase) [µM] | IC50 (Cholinesterase) [µM] | IC50 ([1]; ABTS cation radical) [µM] | A0.5 [2] [µM] | Ratio IC50 [3] | IC50 [1] [µM] | Ratio IC50 [4] | Ratio IC50 [5]
21 | COc1cccc(NC(=O)Nc2nc(-c3cc4ccccc4o3)cs2)c1 | 48.9 | 59.6 | 0.2 | 104.46 | 1.22 | – | – | –
22 | O=C(Nc1ccc(Br)cc1)Nc1nc(-c2cc3cc(Br)ccc3o2)cs1 | 11.9 | 35.8 | > 200 | > 200 | 3 | – | – | –
23 | O=C(Nc1ccccc1)Nc1nc(-c2cc3ccccc3o2)cs1 | 24.7 | 21.3 | 28.2 | 132 | 0.86 | – | – | –
24 | O=C(Nc1ccc(I)cc1)Nc1nc(-c2cc3cc(Br)ccc3o2)cs1 | 6.42 | 43.6 | > 200 | > 200 | 6.8 | – | – | –
25 | COc1ccccc1NC(=O)Nc1nc(-c2cc3cc(Br)ccc3o2)cs1 | 78.8 | 154 | 77.2 | 92.68 | 1.95 | – | – | –
26 | O=C(Nc1cccc(F)c1)Nc1nc(-c2cc3ccccc3o2)cs1 | 49 | 18 | 4.52 | 126.52 | 0.37 | – | – | –
27 | O=C(Nc1ccccc1)Nc1nc(-c2cc3cc([N+](=O)[O-])ccc3o2)cs1 | 4.42 | 2.26 | 183 | > 200 | 0.51 | – | – | –
28 | O=C(Nc1nc(-c2cc3cc(Br)ccc3o2)cs1)Nc1ccccc1F | 3.85 | 9.25 | > 200 | > 200 | 2.4 | – | – | –
29 | O=C(Nc1ccc(I)cc1)Nc1nc(-c2cc3ccccc3o2)cs1 | 21.4 | 41.3 | 62 | 133 | 1.93 | – | – | –
30 | COc1ccc(NC(=O)Nc2nc(-c3cc4ccccc4o3)cs2)cc1 | 52.5 | 74.3 | 17.4 | 146.34 | 1.42 | – | – | –
31 | O=C(Nc1ccc([N+](=O)[O-])cc1)Nc1nc(-c2cc3ccccc3o2)cs1 | 5.23 | 3.44 | 19.3 | > 200 | 0.66 | – | – | –
32 | O=C(Nc1cccc(Cl)c1)Nc1nc(-c2cc3ccccc3o2)cs1 | 9.67 | 21.5 | 14.1 | > 200 | 2.22 | – | – | –
33 | O=C(Nc1nc(-c2cc3ccccc3o2)cs1)Nc1ccccc1F | 30.9 | 41.7 | 2.63 | 102.43 | 1.35 | – | – | –
34 | COc1ccc(NC(=O)Nc2nc(-c3cc4cc([N+](=O)[O-])ccc4o3)cs2)cc1 | 34.1 | 49.2 | 121 | > 200 | 1.44 | – | – | –
35 | O=C(Nc1ccc(I)cc1)Nc1nc(-c2cc3cc([N+](=O)[O-])ccc3o2)cs1 | 5.53 | 2.03 | 62.4 | > 200 | 0.37 | – | 8.5 | 2.3
36 | O=C(Nc1ccc(Cl)c(Cl)c1)Nc1nc(-c2cc3ccccc3o2)cs1 | 52 | 75.6 | > 200 | > 200 | 1.45 | – | – | –
37 | O=C(Nc1nc(-c2cc3cc(Br)ccc3o2)cs1)Nc1ccccc1[N+](=O)[O-] | 8.82 | 5.12 | 166 | 122.22 | 0.58 | – | – | –
38 | Cc1ccc(NC(=O)Nc2nc(-c3cc4ccccc4o3)cs2)cc1 | 10.4 | 56.3 | 0.5 | 192.91 | 5.41 | – | – | –
39 | COc1ccccc1NC(=O)Nc1nc(-c2cc3ccccc3o2)cs1 | 61 | 81.3 | 47.4 | > 200 | 1.33 | – | – | –
